From ChEMBL document CHEMBL3112454, “Discovery and SAR study of hydroxyacetophenone derivatives as potent, non-steroidal farnesoid X receptor (FXR) antagonists” (Bioorg Med Chem, 2014)

The molecules below were run against T1, Bile acid receptor (Homo sapiens) (UniProt Q96RI1) (assay: Ratio of guggulsterone IC50 to compound IC50 for GST-tagged FXRalpha LBD (unknown origin) assessed as inhibition of CDCA-induced bio-SRC-1 recruitment after 30 mins by fluorescence based HTRF assay).
T1 sequence (whole entry): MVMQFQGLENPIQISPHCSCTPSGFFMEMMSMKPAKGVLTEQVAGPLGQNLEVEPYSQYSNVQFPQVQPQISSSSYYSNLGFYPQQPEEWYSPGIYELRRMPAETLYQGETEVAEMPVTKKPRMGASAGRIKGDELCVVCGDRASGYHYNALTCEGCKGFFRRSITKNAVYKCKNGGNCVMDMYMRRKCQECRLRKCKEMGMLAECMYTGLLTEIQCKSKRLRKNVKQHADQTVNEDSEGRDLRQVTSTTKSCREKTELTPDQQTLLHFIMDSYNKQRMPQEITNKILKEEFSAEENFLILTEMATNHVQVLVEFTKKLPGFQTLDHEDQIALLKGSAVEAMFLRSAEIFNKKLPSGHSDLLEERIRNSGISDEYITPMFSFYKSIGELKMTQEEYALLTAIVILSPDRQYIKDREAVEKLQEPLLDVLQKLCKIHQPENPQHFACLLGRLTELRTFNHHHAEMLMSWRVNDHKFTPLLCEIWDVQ

Ratio IC50 | Compound
100 | CCc1cc(C(C)=O)c(OCc2ccccc2)cc1OCCCCCC(C)(C)c1nnn[nH]1

These molecules were tested against T2, Bile acid receptor (Homo sapiens, UniProt Q96RI1) (assay: Antagonist activity at GST-tagged FXRalpha LBD (unknown origin) assessed as inhibition of CDCA-induced bio-SRC-1 recruitment after 30 mins by fluorescence based HTRF assay).
T2 sequence (Q96RI1 whole entry): T1 sequence (whole entry)
How it was run: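 HTRF coactivator-recruitment assay: 10 nM GST-FXRα LBD with 100 nM biotinylated SRC-1 peptide, with CDCA as agonist present. Compounds were tested at a single concentration or a concentration series, incubated 30 min at room temperature, then fluorescence read. Values are mean SD of triplicate measurements.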

IC50 [µM] | Compound
3.2 | CCCCCCc1cc(C(C)=O)c(O)cc1OCCCCCC(C)(C)c1nnn[nH]1
5.5 | CCc1cc(C(C)=O)c(OC)cc1OCCCCCC(C)(C)c1nnn[nH]1
3.5 | CCc1cc(CC)c(OCc2ccccc2)cc1OCCCCCC(C)(C)c1nnn[nH]1
8.5 | CCC(=O)c1cc(CC)c(OCCCCCC(C)(C)c2nnn[nH]2)cc1O
25.2 | CCCc1cc(C(C)=O)c(O)cc1OCCCCCC(C)(C)c1nnn[nH]1
35.2 | CCc1cc(C(C)=O)c(O)cc1OCCCCCC(C)(C)c1nn[nH]n1 [LY-255283]
> 100 | CCc1cc(C(C)=O)c(O)cc1OCCCCCC(C)(C)C(=O)O
3.1 | CCc1cc(C(=O)c2ccccc2)c(O)cc1OCCCCCC(C)(C)c1nnn[nH]1
1.5 | CCCCc1cc(C(C)=O)c(O)cc1OCCCCCC(C)(C)c1nnn[nH]1
5.8 | CC(=O)c1cc(CC(C)C)c(OCCCCCC(C)(C)c2nnn[nH]2)cc1O
3.3 | CCc1cc(C(C)=O)c(OC2CCCC2)cc1OCCCCCC(C)(C)c1nnn[nH]1
1.7 | CCc1cc(C(C)=O)c(OC(C)c2ccccc2)cc1OCCCCCC(C)(C)c1nnn[nH]1 (configuration not stated)
5.4 | CCCCC(=O)c1cc(CC)c(OCCCCCC(C)(C)c2nnn[nH]2)cc1O
1.2 | CCc1cc(C(C)=O)c(OCc2cccc(C)c2)cc1OCCCCCC(C)(C)c1nnn[nH]1
8.4 | CCCCCCC(=O)c1cc(CC)c(OCCCCCC(C)(C)c2nnn[nH]2)cc1O
1.1 | CCc1cc(C(C)=O)c(OCc2ccccc2)cc1OCCCCCC(C)(C)c1nnn[nH]1
7.8 | CCCCc1cc(C(C)=O)c(OCc2ccccc2)cc1OCCCCCC(C)(C)c1nnn[nH]1
8.6 | CCc1cc(C(=O)C(C)C)c(O)cc1OCCCCCC(C)(C)c1nnn[nH]1
3.1 | CCc1cc(CC)c(OCCCCCC(C)(C)c2nn[nH]n2)cc1O
8.7 | CCCCc1cc(CC)c(O)cc1OCCCCCC(C)(C)c1nnn[nH]1
2.9 | CCc1cc(C(C)=O)c(OCC2CCCCC2)cc1OCCCCCC(C)(C)c1nnn[nH]1
